From ChEMBL document CHEMBL1121731, “Synthesis and neuroleptic activity of benzamides. Cis-N-(1-benzyl-2-methylpyrrolidin-3-yl)-5-chloro-2-methoxy-4-(methylamino)benzamide and related compounds” (1981) come the findings set out here.

Common to all, as to format: functional
Experiment [1] deals with Rattus norvegicus. Description: Subcutaneous dose to inhibit apomorphine-induced stereotyped behavior in 50% of rats. The method, boiled down: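 Test drugs given subcutaneously to rats; 30 min later apomorphine 1.25 mg/kg i.v. Inhibition scored positive unless both gnawing and licking were seen during 20 min after apomorphine. ED50 estimated by Litchfield–Wilcoxon or graphical method, 6–12 rats per dose.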

For experiment [2], the species on record is Rattus norvegicus. The experiment can be described thus: Effective dose to induce catalepsy in 50% of the rats (95% confidence limits included in parentheses).
Experiment [3] is filed under the species Rattus norvegicus. Description: The inhibitory effect on the continuous avoidance was expressed as the dose to increase the number of electroshocks by 60% of the rats. The method, boiled down: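 Modified Sidman continuous avoidance schedule in rats; shock-shock interval 5 s, response-shock interval 25 s; only rats receiving fewer than 19 shocks/h used. Drugs given subcutaneously; effect expressed as dose raising electroshocks by 60 (1 shock/min) between 1 and 2 h post-dose.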

Experiment [4] can be described thus: Ratio of ED50 for inhibition of catalepsy induction to stereotypy induction.
For experiment [5], the species on record is Rattus norvegicus. The experiment can be described thus: Effective dose to induce catalepsy in 50% of the rats.
[6] abbreviates: Rattus norvegicus, sc, read-out: ED50.

Each structure is given as a SMILES string. Where only a bound is given, the exact number is not on record here.

As for `CCN(CCNC(=O)c1cc(Cl)c(N)cc1OC)Cc1ccc(F)cc1`, the median effective dose (ED50) in the experiment with Rattus norvegicus [1] (setting [6]) came out at 0.2 mg/kg.

Consider `CN(CCNC(=O)c1ccc(F)cc1)Cc1ccccc1.Cl`, for which the 50% effective dose (ED50) in the experiment on Rattus norvegicus [1] (setting [6]) is above 30 mg/kg.

On to `COc1cc(N)c(Cl)cc1C(=O)NCCN(Cc1ccccc1)C(C)(C)C`, for which the ED50 in the experiment on Rattus norvegicus [1] (setting [6]) was above 30 mg/kg.

With `CNc1cc(OC)c(C(=O)NC2CCN(Cc3ccccc3)C2C)cc1Cl` (cis isomer) [NEMONAPRIDE], the ED50 in the experiment filed under Rattus norvegicus [2] turned out to be 0.5 mg/kg; in the experiment listed under Rattus norvegicus [3] it was 0.0034 mg/kg; in the experiment with Rattus norvegicus [1], 0.0076 mg/kg.

`CCN1CCCC1CNC(=O)c1cc(S(N)(=O)=O)ccc1OC` (configuration not stated) [SULPIRIDE]: the 50% effective dose (ED50) in the experiment on Rattus norvegicus [1] (setting [6]) was above 100 mg/kg.

As for `COc1cc(C(=O)NCCN(C)Cc2ccccc2)cc(OC)c1OC`, in the experiment with Rattus norvegicus [1] (setting [6]), the ED50 is above 30 mg/kg.

Regarding `CNc1cc(OC)c(C(=O)NC2CCN(Cc3ccccc3)C2)cc1Cl` (configuration not stated), the Ratio in experiment [4] was determined as 100. Further, the ED50 in the experiment listed under Rattus norvegicus [5] came out at 1.6 mg/kg; in the experiment listed under Rattus norvegicus [3] it was 0.008 mg/kg; in the experiment with Rattus norvegicus [1] (setting [6]), 0.016 mg/kg.

Turning to `COc1cc(N)c(Cl)cc1C(=O)NC1CCN(C2CCCCC2)C1` (configuration not stated), the median effective dose (ED50) with Rattus norvegicus [1] (setting [6]) is 1.8 mg/kg.

With `COc1cc(N(C)C)c(Cl)cc1C(=O)NC1CCN(C2CCCCC2)C1` (configuration not stated), the ED50 in the experiment with Rattus norvegicus [1] (setting [6]) is 1 mg/kg.

Regarding `CCN(CCNC(=O)c1cc(Cl)c(N)cc1OC)Cc1ccccc1OC`, the ED50 with Rattus norvegicus [1] (setting [6]) came out at 10 mg/kg.

For `COc1cc(N)c(Cl)cc1C(=O)NCCN(C)CC1CCCCC1`, the ED50 in the experiment on Rattus norvegicus [1] (setting [6]) is 3 mg/kg.

In the case of `CCN(CCNC(=O)c1cc(Cl)c(N)cc1OC)Cc1ccc(Cl)cc1Cl`, in the experiment on Rattus norvegicus [1] (setting [6]), the median effective dose (ED50) worked out at 10 mg/kg.

Consider `CCC1c2ccccc2CN1CNC(=O)c1cc(Cl)c(N)cc1OC` (configuration not stated), for which, in the experiment with Rattus norvegicus [1] (setting [6]), the ED50 was 1 mg/kg.

On to `COc1cc(N2CCCC2)c(Cl)cc1C(=O)NC1CCN(Cc2ccccc2)C1` (configuration not stated), for which the ED50 in the experiment with Rattus norvegicus [1] (setting [6]) was found to be 0.6 mg/kg.

For `CCN1CCCC1CNC(=O)c1cc(Cl)c(N)cc1OC` (configuration not stated), the ED50 in the experiment with Rattus norvegicus [1] (setting [6]) was above 30 mg/kg.

Take `CCN(CCNC(=O)c1cc(Cl)c(N)cc1OC)Cc1ccc(OC)cc1`: in the experiment with Rattus norvegicus [1] (setting [6]), the ED50 was determined as 0.2 mg/kg.

On to `COc1ccc(OC)c(C(=O)NCCN(C)Cc2ccccc2)c1.Cl`, for which the median effective dose (ED50) in the experiment on Rattus norvegicus [1] (setting [6]) came to 3 mg/kg.

Consider `CCN(CCNC(=O)c1cc(Cl)c(N)cc1OC)Cc1ccccc1Cl`, for which the ED50 in the experiment with Rattus norvegicus [1] (setting [6]) stood at 10 mg/kg.

For `COc1cc(N(C)C(C)=O)c(Cl)cc1C(=O)NC1CCN(Cc2ccccc2)C1` (configuration not stated), the ED50 with Rattus norvegicus [1] (setting [6]) is above 30 mg/kg.

Take `COc1ccc(S(N)(=O)=O)cc1C(=O)NCCN(C)Cc1ccccc1`: the 50% effective dose (ED50) in the experiment on Rattus norvegicus [1] (setting [6]) is above 30 mg/kg.

Regarding `COc1cc(N)c(Cl)cc1C(=O)NCCN(Cc1ccccc1)Cc1ccccc1`, the ED50 with Rattus norvegicus [1] (setting [6]) was above 30 mg/kg.

As to `COc1cc(NC=O)c(Cl)cc1C(=O)NC1CCN(Cc2ccccc2)C1` (configuration not stated), the median effective dose (ED50) in the experiment with Rattus norvegicus [1] (setting [6]) was 0.6 mg/kg.

As to `CNc1cc(OC)c(C(=O)NC2CCN(Cc3ccccc3)C2C)cc1Cl` (cis isomer), the Ratio in experiment [4] came to 66.

On to `COc1cc(N)c(Cl)cc1C(=O)NCCN(Cc1ccc(Cl)cc1)C(C)C`, for which the ED50 in the experiment with Rattus norvegicus [1] (setting [6]) was found to be 3 mg/kg.

Consider `COc1cc(N(C)C)c(Cl)cc1C(=O)NCC1CCCN1C1CCCCC1.O=C(O)C(=O)O` (configuration not stated), for which the ED50 in the experiment with Rattus norvegicus [1] (setting [6]) is above 30 mg/kg.

Turning to `COc1cc(N(C)C(=O)C(F)(F)F)c(Cl)cc1C(=O)NC1CCN(Cc2ccccc2)C1` (configuration not stated), the median effective dose (ED50) with Rattus norvegicus [1] (setting [6]) stood at 0.3 mg/kg.

As to `COc1cc(N)c(Cl)cc1C(=O)NC1CCN(Cc2ccccc2)C1` (configuration not stated), the median effective dose (ED50) in the experiment on Rattus norvegicus [1] (setting [6]) came out at 0.17 mg/kg.

Turning to `CCN(CCNC(=O)c1cc(Cl)c(N)cc1OC)Cc1cccc(Cl)c1`, the ED50 with Rattus norvegicus [1] (setting [6]) is 0.58 mg/kg.

For the compound `CCN(CCNC(=O)c1cc(Cl)c(N)cc1OC)Cc1ccccn1`, the ED50 with Rattus norvegicus [1] (setting [6]) came to 30 mg/kg.

With `CCNS(=O)(=O)c1ccc(OC)c(C(=O)NCCN(C)Cc2ccccc2)c1`, the ED50 in the experiment on Rattus norvegicus [1] (setting [6]) was above 30 mg/kg.

As to `CNc1cc(OC)c(C(=O)NCC2CCC(C)N2Cc2ccccc2)cc1Cl.Cl` (configuration not stated), in experiment [4], the Ratio was found to be 39. The results for the median effective dose (ED50) in the experiment filed under Rattus norvegicus [5], in the experiment filed under Rattus norvegicus [3] and in the experiment with Rattus norvegicus [1] (setting [6]) were 13.5 mg/kg, 0.11 mg/kg and 0.35 mg/kg, respectively.

For `COc1ccc(Cl)cc1C(=O)NCCN(C)Cc1ccccc1.Cl`, in the experiment with Rattus norvegicus [1] (setting [6]), the ED50 is 3 mg/kg.

With `CCN(CCNC(=O)c1cc(Cl)c(N)cc1OC)Cc1ccccc1`, the ED50 in the experiment with Rattus norvegicus [1] (setting [6]) turned out to be 0.31 mg/kg.

For the compound `COc1cc(N(C)C)c(Cl)cc1C(=O)NC1CCN(Cc2ccccc2)C1` (configuration not stated), the ED50 in the experiment on Rattus norvegicus [1] (setting [6]) was 0.12 mg/kg.

As for `CCN(CCNC(=O)c1cc(Cl)c(N)cc1OC)Cc1cccc(OC)c1`, the ED50 with Rattus norvegicus [1] (setting [6]) is 1 mg/kg.

Turning to `CCN(CC)CCNC(=O)c1cc(Cl)c(N)cc1OC` [METOCLOPRAMIDE], the Ratio in experiment [4] was 8.4. Further, the ED50 in the experiment filed under Rattus norvegicus [5] was 26 mg/kg; in the experiment filed under Rattus norvegicus [3], 2.6 mg/kg; in the experiment on Rattus norvegicus [1] (setting [6]), 3.1 mg/kg.

`COc1cc(N)c(Cl)cc1C(=O)NCC1CCC(C)N1Cc1ccccc1` (configuration not stated): in the experiment on Rattus norvegicus [1] (setting [6]), the ED50 came to 0.67 mg/kg.

As to `CCCNc1cc(OC)c(C(=O)NC2CCN(Cc3ccccc3)C2)cc1Cl` (configuration not stated), the ED50 in the experiment with Rattus norvegicus [1] (setting [6]) was determined as 17 mg/kg.

With `COc1cc(N)c(Cl)cc1C(=O)NCCN(C)C(C)c1ccccc1` (configuration not stated), the ED50 in the experiment with Rattus norvegicus [1] (setting [6]) is 1 mg/kg.

As for `CCN(CCNC(=O)c1cc(Cl)c(N)cc1OC)Cc1ccc(Cl)cc1`, the ED50 in the experiment with Rattus norvegicus [1] (setting [6]) is 0.24 mg/kg.

`CCCCN(CCNC(=O)c1cc(Cl)c(N)cc1OC)Cc1ccc(Cl)cc1`: in the experiment on Rattus norvegicus [1] (setting [6]), the ED50 came out at 20 mg/kg.

Take `O=C(CCCN1CCC(O)(c2ccc(Cl)cc2)CC1)c1ccc(F)cc1` [HALOPERIDOL]: in experiment [4], the Ratio turned out to be 11. Also, the median effective dose (ED50) in the experiment filed under Rattus norvegicus [5] is 1 mg/kg; in the experiment filed under Rattus norvegicus [3], 0.021 mg/kg; with Rattus norvegicus [1] (setting [6]) it was 0.095 mg/kg.

In the case of `COc1cc(NC(C)=O)c(Cl)cc1C(=O)NC1CCN(Cc2ccccc2)C1` (configuration not stated), the ED50 in the experiment with Rattus norvegicus [1] (setting [6]) was 1.8 mg/kg.

As to `CCNc1cc(OC)c(C(=O)NC2CCN(Cc3ccccc3)C2)cc1Cl` (configuration not stated), the ED50 with Rattus norvegicus [1] (setting [6]) worked out at 0.1 mg/kg.

Take `COc1cc(NCc2ccccc2)c(Cl)cc1C(=O)NC1CCN(Cc2ccccc2)C1` (configuration not stated): the 50% effective dose (ED50) in the experiment with Rattus norvegicus [1] (setting [6]) is above 30 mg/kg.

Take `CCN(CCNC(=O)c1cc(Cl)c(N)cc1OC)Cc1ccco1`: the ED50 with Rattus norvegicus [1] (setting [6]) turned out to be 3 mg/kg.

On to `COc1cc(N(C)C)c(Cl)cc1C(=O)NCCN(C)Cc1ccccc1`, for which the median effective dose (ED50) in the experiment with Rattus norvegicus [1] (setting [6]) was found to be 0.54 mg/kg.

As to `CCN1CCC(NC(=O)c2cc(Cl)c(NC)cc2OC)C1` (configuration not stated), in the experiment with Rattus norvegicus [1] (setting [6]), the 50% effective dose (ED50) amounted to 10 mg/kg.

Consider `CNc1cc(OC)c(C(=O)NCCN(C)Cc2ccccc2)cc1Cl.Cl`, for which, in experiment [4], the Ratio came out at 79. In addition, the ED50 is 16.5 mg/kg in the experiment filed under Rattus norvegicus [5], 0.041 mg/kg in the experiment filed under Rattus norvegicus [3] and 0.21 mg/kg with Rattus norvegicus [1] (setting [6]).

In the experiment with Rattus norvegicus [1], `CNc1cc(OC)c(C(=O)NC2CCN(Cc3ccccc3)C2C)cc1Cl` (trans isomer) [NEMONAPRIDE] gave an ED50 of 0.057 mg/kg.

Take `CCN1C(CNC(=O)c2cc(Cl)c(NC)cc2OC)CCC1c1ccccc1` (configuration not stated): the 50% effective dose (ED50) with Rattus norvegicus [1] (setting [6]) was above 30 mg/kg.

Turning to `COc1ccc(S(C)(=O)=O)cc1C(=O)NCCN(C)Cc1ccccc1`, in the experiment on Rattus norvegicus [1] (setting [6]), the ED50 stood at 3 mg/kg.

On to `COc1cc(N)c(Cl)cc1C(=O)NCCN(C)Cc1ccccc1C(F)(F)F`, for which the 50% effective dose (ED50) in the experiment on Rattus norvegicus [1] (setting [6]) turned out to be 30 mg/kg.

Consider `COc1cc(N)c(Cl)cc1C(=O)NCC1CCCN1Cc1ccccc1` (configuration not stated), for which the ED50 in the experiment with Rattus norvegicus [1] (setting [6]) stood at 1.1 mg/kg.

For the compound `CCNCCNC(=O)c1cc(Cl)c(N)cc1OC` [MONODEETHYLATED-MCP], the median effective dose (ED50) in the experiment on Rattus norvegicus [1] (setting [6]) is above 30 mg/kg.

With `COc1cc(N)c(Cl)cc1C(=O)NCCN(C)Cc1ccccc1`, in the experiment on Rattus norvegicus [1] (setting [6]), the 50% effective dose (ED50) is 0.38 mg/kg.

As for `COc1cc(N)c(Cl)cc1C(=O)NCCN(C)Cc1ccccc1C`, in the experiment with Rattus norvegicus [1] (setting [6]), the ED50 stood at 2 mg/kg.

With `CCCN(CCNC(=O)c1cc(Cl)c(N)cc1OC)Cc1ccc(Cl)cc1`, the ED50 in the experiment with Rattus norvegicus [1] (setting [6]) came to 3 mg/kg.

Turning to `CNc1cc(OC)c(C(=O)NCC2CCCN2Cc2ccccc2)cc1Cl.Cl` (configuration not stated), the median effective dose (ED50) with Rattus norvegicus [1] (setting [6]) was 0.94 mg/kg.

With `CCN1CCCC1CNC(=O)c1cc(S(=O)(=O)CC)ccc1OC` (configuration not stated) [SULTOPRIDE], in the experiment on Rattus norvegicus [1] (setting [6]), the median effective dose (ED50) is 18 mg/kg.
